Screening results: PubChem BioAssay, several laboratories
Shown are actives, neighbours in structure and some others; about 9.4% of the full set was active somewhere.
CSC inhib = cancer stem cell inhibition; cancer stem cell-like cells viability, luminescence; inhibition, % at 7.5 µM; 300,000 compounds, 1.1% hits; in the data active = inhibition above about 75%; tested in HMLE shEcad cells
Mdm2-MdmX inh = disrupts the human Mdm2-MdmX interaction; SaOS-2 split-luciferase Mdm2/MdmX complementation, luminescence; 330,000 compounds, 3% hits; inhibition, % at 8 µM; O15151+Q00987;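 active = inhibition of at least 50% at 8 µM in the primary screen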
Target sequence (O15151 whole entry, looked up): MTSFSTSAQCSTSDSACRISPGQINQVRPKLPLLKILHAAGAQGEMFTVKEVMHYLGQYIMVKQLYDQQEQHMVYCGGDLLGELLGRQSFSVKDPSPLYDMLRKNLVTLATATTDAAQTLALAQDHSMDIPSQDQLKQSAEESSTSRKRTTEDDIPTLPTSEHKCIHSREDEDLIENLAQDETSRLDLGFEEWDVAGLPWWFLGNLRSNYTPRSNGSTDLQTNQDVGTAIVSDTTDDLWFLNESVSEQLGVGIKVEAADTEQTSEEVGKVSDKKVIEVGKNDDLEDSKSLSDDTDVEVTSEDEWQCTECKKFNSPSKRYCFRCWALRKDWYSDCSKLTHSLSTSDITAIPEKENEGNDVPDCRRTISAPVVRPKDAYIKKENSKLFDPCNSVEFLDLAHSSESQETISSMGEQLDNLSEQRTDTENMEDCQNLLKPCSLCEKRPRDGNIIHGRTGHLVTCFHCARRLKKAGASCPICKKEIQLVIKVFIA
Target sequence (Q00987 whole entry, looked up): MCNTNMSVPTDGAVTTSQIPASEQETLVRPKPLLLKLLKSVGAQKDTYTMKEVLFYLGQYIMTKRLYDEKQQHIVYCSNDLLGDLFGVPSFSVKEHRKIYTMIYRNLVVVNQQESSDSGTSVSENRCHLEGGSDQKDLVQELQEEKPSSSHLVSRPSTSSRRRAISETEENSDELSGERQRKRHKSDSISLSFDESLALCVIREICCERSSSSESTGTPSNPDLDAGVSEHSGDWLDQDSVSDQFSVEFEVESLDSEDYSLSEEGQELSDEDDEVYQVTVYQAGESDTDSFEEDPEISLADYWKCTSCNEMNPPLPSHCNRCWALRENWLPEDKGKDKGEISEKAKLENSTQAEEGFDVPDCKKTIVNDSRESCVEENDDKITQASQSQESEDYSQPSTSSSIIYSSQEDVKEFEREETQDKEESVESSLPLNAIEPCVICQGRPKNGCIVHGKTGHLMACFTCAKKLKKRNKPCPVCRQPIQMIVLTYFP
SKKanGAS inh = inhibitors of SKKanGAS S. pyogenes growth in kanamycin (SK-promoter or general growth effect) | BacTiter-Glo, 6 h | inhibition, % at 7.5 µM | 300,000 compounds, 1.3% hits | AID 1662;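 active = mean replicate score, as percent of positive control median, at least 50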;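 note: strain carries kanamycin resistance gene driven by streptokinase promoter and grows in 40 µg/ml kanamycin; loss of luminescence reflects streptokinase promoter inhibition or plain growth inhibition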
Beta apoptosis = beta cell apoptosis inhibition | INS-1E cytokine-induced death, ATP luminescence, 48 h; percent of positive-control rescue, neutral wells zero | AID 435005 | 300,000 compounds, 0.8% hits | protection from apoptosis, % (concentration not given with the values);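 active = Every replicate reaches about 75%, or at least half do and their mean reaches it too, limit read from the data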;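 note: higher means more ATP so stronger rescue from cytokine killing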
L major viab = inhibitors of Leishmania major promastigote growth. Leishmania major promastigotes, resazurin fluorescence viability. inhibition, % at 10 µM. 200,000 compounds, 9% hits; in the data active = inhibition above about 50%;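 note: promastigotes grown with compound for 44 hours at 28 °C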
T cruzi inh = blocks replication of Trypanosoma cruzi | T. cruzi beta-gal in NIH3T3, luminescence, 90 h | 300,000 compounds, 1.4% hits | inhibition, % (no concentration beside the values) | AID 1885;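 active = mean inhibition across valid replicates above about 55%, limit read from the data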;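 note: signal also drops with host cell toxicity which is not excluded here; higher percent means less beta-gal luminescence so fewer parasites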
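System: Mouse NIH/3T3 fibroblasts infected with β-gal-expressing T. cruzi Tulahuen C4 | Quantity: NIH/3T3 cells, 5,000 per well | Reagent: 5000 reporter trypomastigotes per well | Dosing: Compound pinned at 50 nL/well, DMSO | Schedule: 3 h host attachment, then at least 90 h co-culture | Detection: GalScreen luminescence, 60 min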
Of the large screens only hits and unclear results are named; the others gave an inactive call.

O=C(CN1CCOCC1)N/N=C/c1ccco1	none (no result: Beta apoptosis)
Cc1ccccc1-c1cc2nc(-c3ccc([N+](=O)[O-])cc3)cc(=O)n2[nH]1	SKKanGAS inh inconclusive
COc1ccc(NC(=O)COC(=O)c2cc3c(s2)CCC3)cc1	none (no result: CSC inhib, SKKanGAS inh, L major viab, T cruzi inh)
Cc1ccc(NC(=O)Nc2ccc(F)cc2)cc1Cl	none
CCN(CC)CCNC(=O)c1ccc2c(=O)n(CCc3ccccc3)c(=O)[nH]c2c1	none (no result: Beta apoptosis)
C=CCN(CC=C)C(=O)c1ccc(OC2CCN(C(C)=O)CC2)c(OC)c1	none (no result: L major viab)
COc1cccc(CSc2nc3cc4c(cc3cc2C)OCCO4)c1	L major viab 57.2
COc1ccc(C(=O)CC(=O)c2ccc(F)cc2)cc1	none (no result: L major viab)
COc1ccc(OC)c(S(=O)(=O)CC(O)COc2ccccc2Cl)c1 (stereo not given)	none (no result: L major viab)
CC1Cc2cc(S(=O)(=O)N3CCC(C(=O)N4CCN(c5ccccc5F)CC4)CC3)ccc2N1C(=O)C1CC1 (stereo not given)	Beta apoptosis 75 (no result: L major viab)
O=C(NCc1ccccc1)C(=O)NCC1OCCN1S(=O)(=O)c1ccc([N+](=O)[O-])cc1 (stereo not given)	T cruzi inh 60
O=C(NC(=S)NC1CCCCCC1)c1cncc(Br)c1	L major viab 61
COc1cc2c3nnc(-c4ccc(F)cc4)c-3cn(Cc3ccccc3F)c2cc1OC	none (no result: CSC inhib, Mdm2-MdmX inh, SKKanGAS inh, Beta apoptosis, T cruzi inh)
COc1nc(Nc2ccc(O)cc2)nc(OC(C(F)(F)F)C(F)(F)F)n1	none
COc1ccc(-c2nnc(NC(=O)c3ccc(S(=O)(=O)N4CCc5ccccc5C4)cc3)o2)cc1	SKKanGAS inh 94, L major viab 99, T cruzi inh 73 (no result: CSC inhib)
CC(C)c1ccc(NC(=O)NC2CC3CCC(C2)N3Cc2cccs2)cc1 (stereo not given)	L major viab 73
COc1ccc2nc(SCC(=O)Nc3ccc(S(=O)(=O)N4CCCC4)cc3)c(C#N)cc2c1	L major viab 89.6
Cc1cc(Cn2ccnc2)c(C)cc1Cn1ccnc1	L major viab 98, T cruzi inh 59
COc1cc(C(=O)NCC(c2cccnc2)N2CCN(c3ccccc3)CC2)cc(OC)c1OC (stereo not given)	L major viab 67
COc1ccc(NC(=O)c2ccc(COc3ccccc3Br)o2)cc1OC	CSC inhib 96
O=NN(CCc1ccncc1)c1ccc(OCc2ccccc2)cc1	Beta apoptosis 99.2, L major viab 85.8, T cruzi inh 71.9
CCN1CCN(c2nc(Nc3cccc(OC)c3)nc(N)c2[N+](=O)[O-])CC1	none (no result: L major viab)
O=C(CSc1nc2cc(Cl)ccc2s1)NCc1ccc2c(c1)OCO2	L major viab 76
O=C(c1nn2c(C(F)(F)F)cc(-c3cccs3)nc2c1Br)N1CCCc2ccccc21	L major viab 69
CCC(=O)NC(=S)NNC(=O)c1ccc(OC)cc1	none (no result: Beta apoptosis)
NC(=O)C1CCN(C(=O)C(=O)c2cn(CC(=O)N3CCCCCC3)c3ccccc23)CC1	T cruzi inh 62 (no result: L major viab)
COc1ccc(N2CCN(c3ncnc4c3[nH]c3ccccc34)CC2)cc1	Beta apoptosis 102
N#CC1(NC(=O)Cn2cc(C(F)(F)F)cc(Cl)c2=O)CCCCC1	none (no result: L major viab)
Cc1cccc(CN2C(=O)c3ccccc3Sc3ccc(C(=O)NCCN4CCOCC4)cc32)c1	L major viab 99.8
Cc1[nH]c2ccccc2c1C(C[N+](=O)[O-])c1ccco1 (stereo not given)	none
COc1ccc(S(=O)(=O)N2CCN(C(=O)NCc3ccc(C)cc3)CC2)cc1	none (no result: L major viab)
COc1ccc(C2CC(=O)C3=C(C2)Nc2ncnn2C3c2ccccc2C)cc1 (stereo not given)	L major viab 100
Nc1nc2n[nH]nc2c(=O)[nH]1	T cruzi inh 68 (no result: L major viab)
Cc1nn(C(C)C(=O)NC2C(=O)N3C(C(=O)O)=C(CSc4nnnn4C)CSC23)cc1Cl (stereo not given)	SKKanGAS inh 100
N#Cc1ccc(OCC(=O)Nc2nc(-c3cccnc3)cs2)cc1	none (no result: SKKanGAS inh, L major viab, T cruzi inh)
CC(C)Cn1c(N)c(C(=O)COC(=O)c2cc(C3CC3)nc3ccccc23)c(=O)n(C)c1=O	L major viab 57.3 (no result: SKKanGAS inh, T cruzi inh)
CCC(=O)OCC(=O)Nc1ccc([N+](=O)[O-])cc1OC	none
Cc1c(NC(=S)NC(=O)c2cc3ccccc3o2)c(=O)n(-c2ccccc2)n1C	L major viab 53
Cc1nn2c(NCCCN(C)C)c3c(nc2c1-c1ccccc1)CCC3	L major viab 100, T cruzi inh 69 (no result: CSC inhib)
O=C(COc1ccc2ccc(=O)oc2c1)Nc1c(Cl)cccc1C(F)(F)F	none (no result: L major viab)
Cc1cc(C(=O)CCC(=O)N2CCN(S(=O)(=O)c3cccs3)CC2)c(C)s1	L major viab 88
CC(C)NC(=O)CSc1nc(-c2cccs2)cc(-c2ccccc2)c1C#N	none
c1ccc(-c2cc(-c3ccncc3)nc3ccc4ccccc4c23)cc1	CSC inhib 102, SKKanGAS inh 100
CCOC(=O)c1c(O)cc(C)cc1Nc1ccccc1	SKKanGAS inh 51 (no result: L major viab)
